Each structure is given as a SMILES string. In brackets after ≈: the same amount, converted by molar mass. Activity calls are given as the source filed them. The calls are words filed in the database; no cut-off is given here. Some results are limits rather than exact numbers.

The values that follow come from ChEMBL document CHEMBL2385036, “Peptaibols, tetramic acid derivatives, isocoumarins, and sesquiterpenes from a Bionectria sp. (MSX 47401)” (J Nat Prod, 2013).

The test system of one test is Aspergillus niger. The test can be described thus: Antifungal activity against Aspergillus niger after 7 days by broth microdilution method. The format is functional. The settings on record: 168 h. In short, it runs like this: (§1)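 MIC by broth method: cultures diluted 10- to 100,000-fold in growth medium, with both undiluted cultures and the dilutions used as inocula; each measurement run in duplicate.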

Test [1] deals with Staphylococcus aureus. As to the kind of experiment: Antimicrobial activity against methicillin-resistant Staphylococcus aureus GU 34864 after 7 days by broth microdilution method. Type of test: functional. The note with it: GU 34864, 168 h. In short, it runs like this:
(§2)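 MIC read-out; inocula were undiluted cultures plus cultures diluted 10- to 100,000-fold in growth medium. All measurements were run in duplicate.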

Test [2] has as its system Staphylococcus aureus. The test can be described thus: Antimicrobial activity against methicillin-resistant Staphylococcus aureus GU 34380 after 7 days by broth microdilution method. Type of test: functional. The note with it: GU 34380, 168 h. The method, boiled down: as §2
The subject of test [3] is Staphylococcus aureus. As to the kind of experiment: Antimicrobial activity against methicillin-resistant Staphylococcus aureus ATCC 43300 after 7 days by broth microdilution method. The settings on record: ATCC 43300, 168 h. Type of test: functional. The method, boiled down:
as §2

The next test deals with Candida albicans. The test can be described thus: Antifungal activity against Candida albicans after 7 days by broth microdilution method. The format is functional. The settings on record: 168 h. In short, it runs like this:
as §1

The subject of test [4] is Staphylococcus aureus. The test can be described thus: Antimicrobial activity against methicillin-resistant Staphylococcus aureus GU 52300 after 7 days by broth microdilution method. Type of test: functional. The note with it: GU 52300, 168 h. The method, boiled down: as §2
A further test deals with Cryptococcus neoformans. The test can be described thus: Antifungal activity against Cryptococcus neoformans after 7 days by broth microdilution method. The format is functional. The note with it: 168 h. In short, it runs like this:
as §1

For test [5], the system named is Staphylococcus aureus. The test can be described thus: Antimicrobial activity against methicillin-resistant Staphylococcus aureus GU 53016 after 7 days by broth microdilution method. The note with it: GU 53016, 168 h. The format is functional. The method, boiled down: as §2
Test [6] relates to Staphylococcus aureus. As to the kind of experiment: Antimicrobial activity against methicillin-resistant Staphylococcus aureus GU 36361 after 7 days by broth microdilution method. The format is functional. The note with it: GU 36361, 168 h. In short, it runs like this: as §2
Test [7] has as its system Staphylococcus aureus. The test can be described thus: Antimicrobial activity against Staphylococcus aureus ATCC 6538 after 7 days by broth microdilution method. The format is functional. The settings on record: ATCC 6538, 168 h. In short, it runs like this: as §2
For test [8], the system named is Staphylococcus aureus. The test can be described thus: Antimicrobial activity against methicillin-resistant Staphylococcus aureus DA 1 after 7 days by broth microdilution method. The format is functional. The note with it: DA 1, 168 h. In short, it runs like this:
as §2

The next test concerns NCI-H460. The test can be described thus: Cytotoxicity against human NCI-H460 cells after 72 hrs by MTS assay. The format is functional, cell-based. In short, it runs like this:
(§3)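 Cell lines were MCF-7 human breast carcinoma (Karmanos Cancer Center), NCI-H460 human large cell lung carcinoma (ATCC HTB-177) and SF-268 human astrocytoma (NCI Developmental Therapeutics Program). The cytotoxicity protocol followed an earlier report.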

The next test deals with SF-268. The test can be described thus: Cytotoxicity against human SF268 cells after 72 hrs by MTS assay. Type of test: functional, cell-based. In short, it runs like this:
as §3

The test system of the next test is MCF7. As to the kind of experiment: Cytotoxicity against human MCF7 cells after 72 hrs by MTS assay. Type of test: functional, cell-based. The method, boiled down: as §3

For `CC1=CC[C@H]([C@](C)(O)CCC(O)C(C)(C)O)CC1` (some centres not stated), the MIC in the test with Aspergillus niger, in the test on Staphylococcus aureus [1], in the test on Staphylococcus aureus [2], with Staphylococcus aureus [3], in the test with Candida albicans and in the test with Staphylococcus aureus [4] was > 118 µg/mL throughout. In addition, the MIC against Cryptococcus neoformans, in the test on Staphylococcus aureus [5], in the test on Staphylococcus aureus [6], in the test on Staphylococcus aureus [7] and against Staphylococcus aureus [8] was > 118 µg/mL in each case.
`CC(CCCCCCCCC(=O)CCCCCCCCC[C@@H](O)CO[C@@H]1O[C@H](CO)[C@@H](O)[C@H](O)[C@H]1O)C(=O)C1=C(O)C(Cc2ccc(O)cc2)=NC1=O` (some centres not stated): the outcome with NCI-H460, with SF-268 and in the test with MCF7 was inactive. In addition, the MIC is > 55 µg/mL in the test on Aspergillus niger; 14 µg/mL (≈ 18.7 µM) against Staphylococcus aureus [1]; 14 µg/mL (≈ 18.7 µM) against Staphylococcus aureus [2]; 14 µg/mL (≈ 18.7 µM) in the test on Staphylococcus aureus [3]; > 55 µg/mL with Candida albicans; 28 µg/mL (≈ 37.4 µM) with Staphylococcus aureus [4]. The minimal inhibitory concentration (MIC) against Cryptococcus neoformans is > 55 µg/mL; in the test with Staphylococcus aureus [5], 28 µg/mL (≈ 37.4 µM); in the test on Staphylococcus aureus [6] it was 28 µg/mL (≈ 37.4 µM); with Staphylococcus aureus [7] it was 14 µg/mL (≈ 18.7 µM); with Staphylococcus aureus [8], 14 µg/mL (≈ 18.7 µM).
Take `CC[C@H](C)[C@@H](NC(=O)[C@@](C)(CC)NC(=O)[C@@H]1C[C@@H](O)CN1C(=O)[C@@](C)(CC)NC(=O)[C@@](C)(CC)NC(=O)C(C)(C)NC(=O)[C@@H]1C[C@@H](O)CN1C(=O)[C@@](C)(CC)NC(=O)[C@H](CC(C)C)NC(=O)[C@@H]1C[C@@H](O)CN1C(=O)[C@](C)(CC)NC(=O)[C@H](CC(C)C)NC(=O)[C@@H]1C[C@@H](O)CN1C(=O)C(C)(C)NC(C)=O)C(=O)O[C@@H]([C@H](O)[C@H](O)CO)[C@H](O)CO`: the MIC with Aspergillus niger, in the test on Staphylococcus aureus [1], with Staphylococcus aureus [2], against Staphylococcus aureus [3], in the test with Candida albicans and in the test with Staphylococcus aureus [4] was > 118 µg/mL each time. The minimal inhibitory concentration (MIC) in the test on Cryptococcus neoformans, against Staphylococcus aureus [5], against Staphylococcus aureus [6], in the test with Staphylococcus aureus [7] and against Staphylococcus aureus [8] was > 118 µg/mL in each case.
With `CC(=O)c1coc(=O)c2c(O)cc(O)c(C)c12`, the half-maximal inhibitory concentration (IC50) in the test on NCI-H460 (NCI-H460, 72 h) is > 10 µM; in the test with SF-268 (SF-268, 72 h), > 10 µM; with MCF7 (MCF7, 72 h), > 10 µM.
As to `C[C@@H]1[C@H](O)[C@@H](C)/C=C/C=C/C=C/C=C/C=C/C=C/C=C/[C@H](O[C@@H]2O[C@H](C)[C@@H](O)[C@H](N)[C@@H]2O)C[C@@H]2O[C@](O)(C[C@@H](O)C[C@@H](O)[C@H](O)CC[C@@H](O)C[C@@H](O)CC(=O)O[C@H]1C)C[C@H](O)[C@H]2C(=O)O` [AMPHOTERICIN B], the figures for the minimal inhibitory concentration (MIC) against Aspergillus niger, against Candida albicans and with Cryptococcus neoformans were 100 µg/mL (≈ 108 µM), 25 µg/mL (≈ 27.1 µM) and 25 µg/mL (≈ 27.1 µM), respectively.
On to `CC[C@H](C)[C@@H](NC(=O)[C@@](C)(CC)NC(=O)[C@@H]1C[C@@H](O)CN1C(=O)C(C)(C)NC(=O)[C@@](C)(CC)NC(=O)C(C)(C)NC(=O)[C@@H]1C[C@@H](O)CN1C(=O)[C@@](C)(CC)NC(=O)[C@H](CC(C)C)NC(=O)[C@@H]1C[C@@H](O)CN1C(=O)[C@](C)(CC)NC(=O)[C@H](CC(C)C)NC(=O)[C@@H]1C[C@@H](O)CN1C(=O)C(C)(C)NC(C)=O)C(=O)O[C@@H]([C@H](O)[C@H](O)CO)[C@H](O)CO` [CLONOSTACHIN], for which the minimum inhibitory concentration (MIC) in the test with Aspergillus niger, in the test with Staphylococcus aureus [1], with Staphylococcus aureus [2], with Staphylococcus aureus [3], against Candida albicans and with Staphylococcus aureus [4] was > 118 µg/mL each time. Moreover, the minimum inhibitory concentration (MIC) in the test on Cryptococcus neoformans, against Staphylococcus aureus [5], against Staphylococcus aureus [6], in the test with Staphylococcus aureus [7] and in the test with Staphylococcus aureus [8] was > 118 µg/mL in each case.
Consider `CN[C@H](CC(C)C)C(=O)N[C@H]1C(=O)N[C@@H](CC(N)=O)C(=O)N[C@H]2C(=O)N[C@H]3C(=O)N[C@H](C(=O)N[C@H](C(=O)O)c4cc(O)cc(O)c4-c4cc3ccc4O)[C@H](O)c3ccc(c(Cl)c3)Oc3cc2cc(c3O[C@@H]2O[C@H](CO)[C@@H](O)[C@H](O)[C@H]2O[C@H]2C[C@](C)(N)[C@H](O)[C@H](C)O2)Oc2ccc(cc2Cl)[C@H]1O` [VANCOMYCIN], for which the MIC against Staphylococcus aureus [1] was found to be 0.38 µg/mL (≈ 0.262 µM); with Staphylococcus aureus [3] it was 0.25 µg/mL (≈ 0.173 µM); with Staphylococcus aureus [5] it was 0.38 µg/mL (≈ 0.262 µM); in the test with Staphylococcus aureus [6], 0.75 µg/mL (≈ 0.518 µM); with Staphylococcus aureus [7] it was 0.25 µg/mL (≈ 0.173 µM); in the test with Staphylococcus aureus [8], 0.25 µg/mL (≈ 0.173 µM).
As to `CC(CCCCCCCCC(=O)CCCCCCCCC[C@@H](O)CO)C(=O)C1=C(O)[C@H](Cc2ccc(O)cc2)NC1=O` (some centres not stated) [VIRGINEONE AGLYCONE], the outcome in the test with NCI-H460, in the test with SF-268 and in the test on MCF7 was inactive. For the same compound, the minimal inhibitory concentration (MIC) is > 88 µg/mL in the test with Aspergillus niger; 2.8 µg/mL (≈ 4.76 µM) in the test on Staphylococcus aureus [1]; 2.8 µg/mL (≈ 4.76 µM) against Staphylococcus aureus [2]; 2.8 µg/mL (≈ 4.76 µM) in the test on Staphylococcus aureus [3]; > 88 µg/mL in the test with Candida albicans; 5.5 µg/mL (≈ 9.36 µM) against Staphylococcus aureus [4]. The MIC was > 88 µg/mL against Cryptococcus neoformans; 2.8 µg/mL (≈ 4.76 µM) with Staphylococcus aureus [5]; 5.5 µg/mL (≈ 9.36 µM) against Staphylococcus aureus [6]; 2.8 µg/mL (≈ 4.76 µM) in the test with Staphylococcus aureus [7]; 2.8 µg/mL (≈ 4.76 µM) against Staphylococcus aureus [8].
For the compound `CC(CCCCCCCCC(=O)CCCCCCCCCC(O)CO[C@@H]1O[C@H](CO)[C@@H](O)[C@H](O)[C@@H]1O)C(=O)C1=C(O)C(Cc2ccc(O)cc2)NC1=O` (some centres not stated) [VIRGINEONE], the outcome in the test with NCI-H460, in the test with SF-268 and in the test with MCF7 was inactive. In addition, the MIC came out at 14.4 µg/mL (≈ 19.2 µM) in the test on Aspergillus niger; 7.2 µg/mL (≈ 9.6 µM) with Staphylococcus aureus [1]; 7.2 µg/mL (≈ 9.6 µM) with Staphylococcus aureus [2]; 7.2 µg/mL (≈ 9.6 µM) against Staphylococcus aureus [3]; 14.4 µg/mL (≈ 19.2 µM) in the test on Candida albicans; 7.2 µg/mL (≈ 9.6 µM) against Staphylococcus aureus [4]. Further, the minimal inhibitory concentration (MIC) is 14.4 µg/mL (≈ 19.2 µM) with Cryptococcus neoformans; 7.2 µg/mL (≈ 9.6 µM) against Staphylococcus aureus [5]; 7.2 µg/mL (≈ 9.6 µM) against Staphylococcus aureus [6]; 7.2 µg/mL (≈ 9.6 µM) against Staphylococcus aureus [7]; 7.2 µg/mL (≈ 9.6 µM) in the test on Staphylococcus aureus [8].
